Laboratory results published in ChEMBL document CHEMBL4616611, “Synthesis and biological evaluation of FICZ analogues as agonists of aryl hydrocarbon receptor” (Bioorg Med Chem Lett, 2020).
Activity calls are given as the source filed them. The rule behind the calls is not given here.

Experiments:
[1] = molecular target: T1, Aryl hydrocarbon receptor (Homo sapiens, UniProt P35869); assay: Potency index, ratio of FICZ EC50 to test compound EC50 for agonist activity at AhR in human HepG2 cells assessed as increase in CYP1A1 expression after 24 hrs by ethoxyresorufin-O-deethylase assay; assay type: cell-based; conditions: hepg2, 24 h
T1 sequence (P35869 whole entry): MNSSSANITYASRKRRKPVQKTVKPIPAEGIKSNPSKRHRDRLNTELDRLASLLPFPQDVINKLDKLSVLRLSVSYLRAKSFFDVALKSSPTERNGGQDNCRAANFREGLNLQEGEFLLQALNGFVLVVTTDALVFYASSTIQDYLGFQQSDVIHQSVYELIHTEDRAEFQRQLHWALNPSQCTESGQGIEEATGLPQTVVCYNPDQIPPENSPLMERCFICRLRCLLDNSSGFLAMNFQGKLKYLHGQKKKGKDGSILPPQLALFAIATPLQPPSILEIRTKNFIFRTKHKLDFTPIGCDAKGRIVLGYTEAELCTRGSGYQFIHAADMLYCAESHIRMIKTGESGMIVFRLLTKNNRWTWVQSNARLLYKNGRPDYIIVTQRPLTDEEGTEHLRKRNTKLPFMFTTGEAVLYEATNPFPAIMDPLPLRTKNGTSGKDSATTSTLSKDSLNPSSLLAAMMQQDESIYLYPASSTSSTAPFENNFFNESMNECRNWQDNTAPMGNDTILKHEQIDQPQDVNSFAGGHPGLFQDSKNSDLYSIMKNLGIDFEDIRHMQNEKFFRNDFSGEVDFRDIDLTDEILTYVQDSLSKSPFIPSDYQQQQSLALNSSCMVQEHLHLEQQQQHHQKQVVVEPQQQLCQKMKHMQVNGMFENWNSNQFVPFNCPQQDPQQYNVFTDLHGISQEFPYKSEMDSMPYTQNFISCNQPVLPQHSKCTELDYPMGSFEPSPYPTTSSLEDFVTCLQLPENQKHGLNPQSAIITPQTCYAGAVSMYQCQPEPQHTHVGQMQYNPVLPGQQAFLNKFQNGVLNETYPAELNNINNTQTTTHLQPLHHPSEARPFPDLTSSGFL

[2] = molecular target: T2, CYP1A1 (Homo sapiens, UniProt P35869); assay: Agonist activity at AhR in human HepG2 cells assessed as induction of CYP1A1 activity at 3.2 nM using 7-ethoxyresorufin as substrate after 24 hrs by ethoxyresorufin-O-deethylase assay relative to DMSO; assay type: cell-based; conditions: probe 7-ethoxyresorufin, read-out: FC
T2 sequence (P35869 whole entry): T1 sequence (P35869 whole entry)
Summary of the method: (§1)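 EROD read-out of CYP1A1 activity in HepG cells treated for 24 h with compound or vehicle (DMSO) at 0.13 nM, 3.2 nM and 80 nM. Activity is reported as fold induction over the DMSO-treated cells.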

[3] = molecular target: T1, Aryl hydrocarbon receptor; assay: Agonist activity at AhR in human HepG2 cells assessed as induction of CYP1A1 expression at <30 pM after 24 hrs by ethoxyresorufin-O-deethylase assay; assay type: cell-based; conditions: hepg2, 24 h
Summary of the method: (§2)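 Full dose-response in the EROD assay. HepG2 cells were treated for 24 h across a concentration series, with FICZ as the reference agonist. CYP1A1 induction was read out and EC50 values were derived from the curves.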

[4] = molecular target: T2, CYP1A1; assay: Agonist activity at AhR in human HepG2 cells assessed as induction of CYP1A1 activity at 0.13 nM using 7-ethoxyresorufin as substrate after 24 hrs by ethoxyresorufin-O-deethylase assay relative to DMSO; assay type: cell-based; conditions: probe 7-ethoxyresorufin, read-out: FC; summary of the method: as §1
[5] = molecular target: T1, Aryl hydrocarbon receptor; assay: Agonist activity at AhR in human HepG2 cells assessed as induction of CYP1A1 expression after 24 hrs by ethoxyresorufin-O-deethylase assay; assay type: cell-based; conditions: for Activity: human, hepg2, 24 h; summary of the method: as §2
[6] = test system: HepG2; assay: Effect on AhR mRNA expression in human HepG2 cells assessed as 100 nM after 6 hrs by q-RT-PCR analysis; assay type: functional, cell-based
Summary of the method: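 HepG2 cells were treated at 100 nM for 6 h. AhR and CYP1A1 mRNA levels were then quantified by qRT-PCR, normalized to GAPDH.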

[7] = molecular target: T1, Aryl hydrocarbon receptor; assay: Agonist activity at AhR in human HepG2 cells assessed as increase in CYP1A1 protein expression at 3 to 10 nM after 24 hrs by Western blot analysis; assay type: cell-based; conditions: hepg2, 24 h
Summary of the method: (§3)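 HepG2 cells were exposed to a dose series for 24 h. CYP1A1 protein levels were then assessed by Western blotting.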

[8] = molecular target: T1, Aryl hydrocarbon receptor; assay: Agonist activity at AhR in human HepG2 cells assessed as increase in CYP1A1 protein expression after 24 hrs by Western blot analysis; assay type: cell-based; conditions: hepg2, 24 h; summary of the method: as §3
[9] = molecular target: T2, CYP1A1; assay: Agonist activity at AhR in human HepG2 cells assessed as induction of CYP1A1 activity at 80 nM using 7-ethoxyresorufin as substrate after 24 hrs by ethoxyresorufin-O-deethylase assay relative to DMSO; assay type: cell-based; conditions: probe 7-ethoxyresorufin, read-out: FC; summary of the method: as §1
[10] = molecular target: T2, CYP1A1; assay: Agonist activity at AhR in human HepG2 cells assessed as induction of CYP1A1 activity at 0.13 nM using 7-ethoxyresorufin as substrate after 24 hrs by ethoxyresorufin-O-deethylase assay relative to 3-phenylbenzo[f]chromen-1-one; assay type: cell-based; conditions: probe 7-ethoxyresorufin, read-out: FC
[11] = molecular target: T2, CYP1A1; assay: Agonist activity at AhR in human HepG2 cells assessed as induction of CYP1A1 activity at 3.2 nM using 7-ethoxyresorufin as substrate after 24 hrs by ethoxyresorufin-O-deethylase assay relative to 3-phenylbenzo[f]chromen-1-one; assay type: cell-based; conditions: probe 7-ethoxyresorufin, read-out: FC
[12] = molecular target: T1, Aryl hydrocarbon receptor; assay: Agonist activity at AhR in human HepG2 cells assessed as increase in CYP1A1 protein expression at 300 nM after 24 hrs by Western blot analysis; assay type: cell-based; conditions: hepg2, 24 h, 0.3 µM; summary of the method: as §3

Compound	fold induction at 24 h, 0.0032 µM [2]	fold induction at 24 h, 0.00013 µM [4]	fold induction at 24 h, 0.08 µM [9]	other results
Cn1c2ccccc2c2cc3[nH]c4ccccc4c3c(C=O)c21	88.9	27.3	82.4	Ratio EC50 [1]: 8; Activity [3]: Active; EC50 [5]: 0.26 nM; Activity [5]: Dose-dependent effect; Activity [6]: inactive; Activity [7]: Active; Activity [8]: Dose-dependent effect
CCn1c2ccccc2c2cc3[nH]c4ccccc4c3c(CO)c21	3.5	1.4	31.8	
Cn1c2ccccc2c2cc3c(c(C=O)c21)c1ccccc1n3Cc1ccccc1	4.2	1	27.5	
OCc1c2[nH]c3ccccc3c2cc2[nH]c3ccccc3c12	13.4	3.8	59.2	fold induction at 24 h, 0.00013 µM [10]: 5; fold induction at 24 h, 0.0032 µM [11]: 12
Cn1c2ccccc2c2c(C=O)c3c(cc21)c1ccccc1n3C	3.4	1.6	39.4	
O=c1cc(-c2ccccc2)oc2ccc3ccccc3c12 [BETA-NAPHTHOFLAVONE]	1.1	0.8	11.2	Activity [12]: Active
CCCn1c2ccccc2c2cc3[nH]c4ccccc4c3c(CO)c21	0.5	0.4	3.4	
OCc1c2c(cc3c4ccccc4n(CC4CC4)c13)[nH]c1ccccc12	0.5	0.3	2.6	
CCn1c2ccccc2c2c(C=O)c3c(cc21)c1ccccc1n3C	4.5	1.4	25.1	
Cn1c2ccccc2c2cc3[nH]c4ccccc4c3c(CO)c21	26.7	5.3	62.6	
CCCn1c2ccccc2c2c(C=O)c3c(cc21)c1ccccc1n3C	1.9	1.3	8.9	
O=Cc1c2[nH]c3ccccc3c2cc2[nH]c3ccccc3c12				Activity [5]: Dose-dependent effect
OCc1c2c(cc3c4ccccc4n(Cc4ccccc4)c13)[nH]c1ccccc12	0.7	0.4	3.6	
